INS-1E GSIS act – GLuc luminescence reporter in INS-1E cells, primary screen for activators of glucose-dependent secretion of insulin. activation, % at 16.6 µM. 370,000 tested, 0.61% active. AID 743287, 2014. INS-1E GLuc reporter insulin secretion, 2-3 h;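 active = lowest replicate activation of at least 40%, so every replicate reaches that level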;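 note: 0% = median of neutral control wells and 100% = median of IBMX positive control wells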
E-sel inducer – E-selectin induction in HUVECs, primary screen, imaging, HUVEC, immunofluorescence imaging, single point; P16581; normalized: neutral wells 0, TNF-alpha wells 100; activation, % at 7.58 µM; 260,000 tested, 0.37% active; AID 686992, 2013;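 active = mean E-selectin-positive cell signal at least 10% of the positive control, reached in at least 60% of replicates, without over 20% cell loss; inconclusive = no rule given, readout overlaps actives, possibly toxicity-flagged; inactive = the rest, including those meeting only one limit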
Target sequence (P16581 whole entry, looked up): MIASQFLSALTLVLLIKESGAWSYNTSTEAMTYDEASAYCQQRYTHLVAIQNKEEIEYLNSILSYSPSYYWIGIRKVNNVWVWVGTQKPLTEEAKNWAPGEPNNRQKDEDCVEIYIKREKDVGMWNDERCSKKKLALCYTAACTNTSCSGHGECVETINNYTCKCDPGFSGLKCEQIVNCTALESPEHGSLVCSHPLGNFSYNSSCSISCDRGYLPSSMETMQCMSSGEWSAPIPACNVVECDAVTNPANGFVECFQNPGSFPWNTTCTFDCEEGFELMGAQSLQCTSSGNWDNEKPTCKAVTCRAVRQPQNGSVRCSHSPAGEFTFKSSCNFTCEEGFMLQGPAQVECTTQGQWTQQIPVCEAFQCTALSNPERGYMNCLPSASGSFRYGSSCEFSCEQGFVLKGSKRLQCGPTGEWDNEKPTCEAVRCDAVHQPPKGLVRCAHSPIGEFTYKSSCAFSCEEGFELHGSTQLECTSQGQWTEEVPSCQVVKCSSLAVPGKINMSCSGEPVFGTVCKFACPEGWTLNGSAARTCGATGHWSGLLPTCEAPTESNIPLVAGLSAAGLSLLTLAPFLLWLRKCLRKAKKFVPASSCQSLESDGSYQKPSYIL
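Test system: HUVEC | Signal: Immunofluorescence imaging | Read-out: Percent E-selectin-positive cells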
miR122 inh – miR-122 Renilla sensor signal increase in Huh7, primary screen, miR-122 inhibitor project, cell-based, single point, plate reader; Huh7 miR-122 Renilla luciferase sensor, 48 h; neutral wells = 0, positive control = 100; activation (reporter increase), % at 12.5 µM; 340,000 tested, 0.3% active; AID 602342, 2012;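 active = mean replicate activation score at least 90 and every replicate individually at or above 90; inconclusive = only one of the two criteria met; inactive = neither criterion met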;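 note: higher luciferase means less miR-122 activity so hits act as miR-122 inhibitors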
DENV2 CPE rescue – inhibitors of DENV2 cytopathic effect, primary screen, cell-based, plate reader, single concentration. DENV2-infected cells, cytopathic effect rescue. 350,000 tested, 1.7% active. CPE inhibition, % at 9.99 µM. AID 651640, 2012; in the data active = CPE inhibition above about 20%, passing the limit was not always enough; inconclusive = no clear call, values can overlap the other calls; tested in BHK-21 cells;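 note: 0% = median of neutral control wells and 100% = median of positive control wells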
F508del corr – F508del CFTR correction, initial screen, CFBE line, single point; CFBE cells, YFP halide quenching; stimulated with forskolin plus potentiator P3; % fluorescence drop versus neutral controls; activity (quench increase), % at 7.58 µM; 350,000 tested, 0.36% active; AID 720511, 2013;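 active = mean added fluorescence quench of at least 8% versus neutral control, with both replicates also reaching 8%; inconclusive = only one of the mean or replicate conditions met; inactive = mean below 8% and not both replicates reaching 8%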;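 note: cells transiently co-express mutant CFTR-F508del with the halide-sensitive YFP; corrector assay measuring rescue of mutant channel to the surface after 24 h compound exposure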
ERAP1 inh – human ERAP1 aminopeptidase inhibitors, primary screen, biochemical, single point, plate reader; 340,000 tested, 0.15% active; Endoplasmic reticulum aminopeptidase 1 (Homo sapiens), Q9NZ08; recombinant ERAP1, Leu-AMC fluorescence, 60 min; inhibition, % at 10.7 µM;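 active = mean replicate inhibition of at least 30%, or all replicates individually reaching that 30% level; inactive = mean below 30% and not every replicate reaching it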;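 note: 0% = neutral control wells and 100% = L-leucinethiol positive control wells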
* marks the source's active call; other numbers are inactive results; u = inconclusive; x = no result given; ! = a repeat was not active; [ ] = dose if it differs, or a comment. Only some compounds are listed: those with a hit (about 2.6% of all), similar ones and a draw of the others.

SMILES	INS-1E GSIS act	E-sel inducer	miR122 inh	DENV2 CPE rescue	F508del corr	ERAP1 inh
CCn1c(SCC(=O)NC2CCCCC2)nc2ccccc2c1=O	11.1	-0.1	6.1	19.2	3.3	54.7*
C[C@H](CO)N1C[C@H](C)[C@@H](CN(C)Cc2ccc(Oc3ccccc3)cc2)Oc2cc(Br)ccc2S1(=O)=O	-18.3	0.7	-7.3	25.0*!	1.5	2.8
CCC(=O)N1CC2(CCN(S(C)(=O)=O)CC2)c2c(n(C)c3cc(OC)ccc23)[C@@H]1CO	12.4	-0.4	x	4.7	2.2	x
O=C(c1ccccn1)N1CC[C@@H]2[C@@H](CO)Nc3ccc(Br)cc3[C@@H]21	-4.5	-0.1	15.4[16.7 µM]	5.7	-1.9	-1.2
O=C(Nc1ccc(F)cc1)N1CC(=O)N2[C@H](CO)[C@@H](c3ccc(Br)cc3)[C@@H]2C1	-17.2	0.2	x	4.8	4.5	-2.4
COc1ccc(NC(=O)Nc2ccc3c(c2)C(=O)N([C@@H](C)CO)C[C@@H](C)[C@@H](CN(C)Cc2ccccc2)OCCCC[C@H](C)O3)cc1	-11.8	0.0	3.5[16.7 µM]	42.3*	0.6	-1.9
COc1cccc(NC(=O)N(C)C[C@H]2OCc3ccccc3-c3c(n(C)c4ccccc34)C(=O)N([C@H](C)CO)C[C@H]2C)c1	-20.3	-1.6	x	3.5	8.4*!	2.6
CC(=O)Oc1cc(C(=O)OCC(=O)NC23CC4CC(CC(C4)C2)C3)cc(OC(C)=O)c1OC(C)=O	-3.8	-1.3	-15.0	3.4	10.1*	-10.5
CCCC#Cc1ccc([C@H]2[C@H](CO)N3C(=O)CN(C(=O)c4cccc(F)c4)C[C@@H]23)cc1	-5.2	x	x	x	x	x
COCC(=O)Nc1ccc2c(c1)OC[C@@H](C)N(C(=O)c1ccncc1)C[C@H](C)[C@H](OC)CN(C)C2=O	9.1	-0.1	8.9[16.7 µM]	4.9	1.5	-1.4
CCn1ccc(C(=O)Nc2ccccc2SC)n1	40.6*	x	18.3	-1.4	x	-3.2
CCCCN(C(=O)c1cc2ccccc2o1)c1c(N)n(CC(C)C)c(=O)[nH]c1=O	-8.3	x	-3.4	x	x	x
COc1ccc([C@@H]2C/C=C\C[C@@H](c3ccc4c(c3)OCO4)NC(=O)[C@H](c3ccccc3)CC(=O)N2)c(OC)c1	1.7	x	x	x	x	x
CCOC(=O)c1oc2ccc(S(=O)(=O)n3nc(-c4ccc(C)cc4)cc3N)cc2c1C	0.7	1.1	-1.9	89.7*	0.0	x
CCN(CC)S(=O)(=O)c1ccc(N2CCOCC2)c(NS(=O)(=O)c2ccc(C)cc2)c1	2.0	-2.9	x	x	x	-2.3
CO[C@@H]1CN(C)C(=O)c2cc(NC(=O)C3CC3)ccc2OC[C@H](C)N(CCC(F)(F)F)C[C@H]1C	-7.0	-0.3	x	-1.9	1.5	1.0
Cc1nc(C(F)(F)F)ccc1C(=O)N1CCC1(C)C(=O)NS(=O)(=O)c1ccc(C#N)cc1 (stereo unspecified)	16.9	0.3	1.4	30.8*	-1.1	-4.7
CC(C)COC(=O)N1C[C@H](O)C[C@H]1C(=O)Nc1ccc(Cl)cc1	119.9*	0.1	0.3	2.7	-3.0	-2.3
CCC(=O)Nc1ccc2c(c1)C(=O)N(C)C[C@@H](OC)[C@@H](C)CN(C(C)=O)[C@@H](C)CO2	3.8	-0.2	2.2[16.7 µM]	31.9*	x	-0.4
C[C@@H]1CN([C@@H](C)CO)C(=O)Cc2cc(NC(=O)C3CC3)ccc2O[C@@H]1CN(C)Cc1ccc2c(c1)OCO2	1.0	48.8*	-6.5[16.7 µM]	1.6	3.1	1.4
Cc1ccc(S(=O)(=O)Nc2cccc3c2O[C@@H](CN(C)CC2CCCCC2)[C@@H](C)CN([C@H](C)CO)C3=O)cc1	-11.7	0.6	37.5[16.7 µM]	u	0.1	-3.6
C[C@H](CO)N1C[C@H](C)[C@H](CN(C)C(=O)Nc2cc(F)ccc2F)Oc2cc(/C=C/c3ccccc3)ccc2S1(=O)=O	22.2	-0.2	-9.0[16.7 µM]	-1.2	3.2	1.1
C[C@H](CO)N1C[C@H](C)[C@@H](CN(C)Cc2ccccc2F)Oc2cc(C3=CCCC3)ccc2S1(=O)=O	-11.9	0.5	40.3[16.7 µM]	-7.7	-2.3	0.2
O=C(NCC[C@@H]1CC[C@H](NS(=O)(=O)Cc2ccccc2)[C@@H](CO)O1)C1CCCC1	17.3	0.0	2.6[16.7 µM]	-4.7	-3.1	1.1
CCOc1ccc(CCNC(=O)COC(=O)/C=C/c2ccco2)cc1OCC	44.3*	-0.6	-3.7	-6.4	0.3	-3.1
SMILES	INS-1E GSIS act	E-sel inducer	miR122 inh	DENV2 CPE rescue	F508del corr	ERAP1 inh
CCCNC(=O)N1CC2(CN(C(=O)C3CCOCC3)C2)c2c([nH]c3cc(OC)ccc23)[C@@H]1CO	-0.5	1.4	x	-7.2	1.4	-1.9
Cc1ccccc1C(=O)N1CCC(C(=O)NN2C(=O)NC3(CCCCC3)C2=O)CC1	x	264.2*	x	-5.8	0.2	-1.6
CCS(=O)(=O)N[C@H]1C=C[C@@H](CC(=O)NC2Cc3ccccc3C2)O[C@@H]1CO	11.9	-0.2	11.3[16.7 µM]	-0.8	1.1	1.8
CN(CC(=O)Nc1ccc(F)cc1)C(=O)CCc1nc2sc3c(c2c(=O)[nH]1)CCCC3	6.7	x	x	18.5	-0.9	-1.5
Oc1ccccc1-c1cc(-c2cccc(F)c2)n[nH]1	x	x	1.9	x	x	x
Cc1c(C(=O)NCc2ccc(C#N)cc2)sc(=O)n1Cc1ccccn1	4.6	x	x	21.3*	-2.2	x
COc1cccc(/C=N/Nc2ncnc(Cl)c2N)c1O	x	x	x	4.9	23.2*	2.3
CC1CCc2nc(N)c(C#N)c(-c3ccncc3)c2C1 (stereo unspecified)	77.7*	x	3.2	x	x	x
O=C(C[C@@H]1CC[C@@H]2[C@H](COC[C@H](O)CN2Cc2cc(F)cc(F)c2)O1)NC1CCC1	-1.5	0.0	-2.3[16.7 µM]	3.9	0.1	0.1
COCC#Cc1ccc2c(c1)O[C@H](CN(C)Cc1ccccc1)[C@@H](C)CN([C@H](C)CO)S2(=O)=O	-1.0	0.0	31.6[16.7 µM]	28.2*	0.9	2.5
COc1cccc(Nc2nc(-c3sc(NC(=O)c4ccccc4)nc3C)cs2)c1	-10.3	x	8.0	u	9.1*	-1.6
Fc1cccc(Cn2cc(C(=S)N3CCCCC3)c3ccccc32)c1	x	x	24.2	x	x	x
Nc1nn(-c2ccccc2)c(N)c1N=Nc1cccc(F)c1	6.9	2.3	20.9	9.8	10.9*	x

From PubChem
